Data from ChEMBL document CHEMBL1144934, “Efficacious and orally bioavailable thrombin inhibitors based on a 2,5-thienylamidine at the P1 position: discovery of N-carboxymethyl-d-diphenylalanyl-l-prolyl[(5-amidino-2-thienyl)methyl]amide” (J Med Chem, 2003).

Assays:
[1] = biological target: Prothrombin (Homo sapiens, UniProt P00734); assay: In vitro inhibition constant (Ki) against human thrombin
[2] = Area under curve (AUC) was measured after oral dosing at 30 mg/kg in rat; assay type: ADME, organism-based; parameters: dose 30 mg/kg, route oral; settings: in vivo
[3] = Maximal plasma concentration in rats after 30 mg/kg oral dose; assay type: ADME, organism-based; parameters: dose 30 mg/kg, route oral; settings: rat
[4] = In vitro metabolic stability was determined using liver S9 fraction from human at initial concentration of 20 uM; assay type: ADME; settings: liver S9 fraction, read-out: Recovery
Summary of the method: (§1)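 Liver S9 (9000g supernatant of homogenate in Tris-acetate pH 7.4, KCl, EDTA) from rat, dog, monkey (pooled, n = 2) or human (n = 2); 20 µM final compound with NADPH generating system and S9 6.72 mg/mL in 100 mM phosphate pH 7.4, 37 °C. Samples methanol-deproteinized, HPLC; recovery after 30 min reported; no-NADPH control.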

[5] = In vitro metabolic stability was determined using liver S9 fraction from rat at initial concentration of 20 uM; assay type: ADME; settings: read-out: Recovery; summary of the method: as §1
[6] = In vitro metabolic stability was determined using liver S9 fraction from dog at initial concentration of 20 uM; assay type: ADME, Canis lupus familiaris; settings: read-out: Recovery; summary of the method: as §1
[7] = In vitro metabolic stability was determined using liver S9 fraction from monkey at initial concentration of 20 uM; assay type: ADME, subcellular; settings: simiiformes, read-out: Recovery; summary of the method: as §1
[8] = Bioavailability in rat; assay type: ADME, organism-based; settings: in vivo
[9] = Area under curve (AUC) was determined after intravenous dosing at 10 mg/kg in rat; assay type: ADME, organism-based; parameters: dose 10 mg/kg, route intravenous; settings: in vivo
Summary of the method: (§2)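 Male Sprague–Dawley rats (250–300 g), femoral artery and vein cannulated under light ether anesthesia; after recovery, 10 mg/kg given via femoral vein. Arterial blood sampled at 0, 1, 5, 15, 30, 60, 90, 120, 180, 240 min, collected into heparinized tubes, deproteinized with 2 volumes methanol, centrifuged; supernatant analyzed by HPLC (0.1% TFA/acetonitrile 81:19).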

[10] = species on record: Homo sapiens
[11] = species on record: Rattus norvegicus; assay: In vitro concentration of inhibitor to double the activated partial thromboplastin time was evaluated in rat; assay type: functional
[12] = test system: Rattus norvegicus; assay: In vivo inhibition of thrombus formation in thromboplastin-induced deep vein thrombosis (DVT) rat model after iv bolus dosing at 1 mg/kg; assay type: functional
[13] = species on record: Rattus norvegicus; assay: Ex vivo concentration of inhibitor to double the activated clotting time was measured in rat plasma; assay type: functional
[14] = Clearance value was determined after intravenous dosing at 10 mg/kg in rat; assay type: ADME, organism-based; parameters: dose 10 mg/kg, route intravenous; settings: in vivo; summary of the method: as §2
[15] = Half life of compound was determined after intravenous dosing at 10 mg/kg in rat; assay type: ADME, organism-based; parameters: dose 10 mg/kg, route intravenous; settings: in vivo; summary of the method: as §2
[16] = test system: Rattus norvegicus; assay: Ex vivo activated clotting time was measured in rat plasma at 1 mg/kg; assay type: functional
[17] = Steady state volume of distribution (Vdss) was determined after intravenous dosing at 10 mg/kg in rat; assay type: ADME, organism-based; parameters: dose 10 mg/kg, route intravenous; settings: in vivo, read-out: Vdss; summary of the method: as §2

Row | Ki [1] | AUC [2] | Cmax [3] | SMILES | remaining at 20 µM [4] | remaining at 20 µM [5] | remaining at 20 µM [6] | remaining at 20 µM [7] | bioavailability [8] | AUC [9] | APTT [10] | APTT [11] | inhibition in vivo at 1 mg/kg [12] | Concentration to double activated clotting time [13] | clearance [14] | half-life [15] | ACT [16] | Vd [17]
1 | 0.005 nM | 1.42 µg·h/mL | 1.3 µg/mL | CS(=O)(=O)N[C@@H](C(=O)N1CCC[C@H]1C(=O)NCc1ccc(C(=N)N)s1)C(c1ccccc1)c1ccccc1.N=C(N)c1ccccc1 |  |  |  |  |  |  |  |  |  |  |  |  |  | 
2 | 0.02 nM |  | 2 µg/mL | N=C(N)c1csc(CNC(=O)[C@@H]2CCCN2C(=O)[C@H](NS(N)(=O)=O)C(c2ccccc2)c2ccccc2)c1 |  |  |  |  |  |  |  |  |  |  |  |  |  | 
3 | 0.01 nM |  |  | N=C(N)c1ccc(CNC(=O)[C@@H]2CCCN2C(=O)[C@H](NCCC(=O)O)C(c2ccccc2)c2ccccc2)s1 |  |  |  |  |  |  |  |  |  |  |  |  |  | 
4 | 0.013 nM | 2 µg·h/mL | 1.3 µg/mL | N=C(N)c1ccc(CNC(=O)[C@@H]2CCCN2C(=O)[C@H](NCC(=O)O)C(c2ccccc2)c2ccccc2)cc1 | 97% | 87% | 95% | 80% |  |  |  |  |  |  |  |  |  | 
5 | 0.008 nM | 3.43 µg·h/mL | 2.4 µg/mL | N=C(N)c1ccc(CNC(=O)[C@@H]2CCCN2C(=O)[C@H](NS(N)(=O)=O)C(c2ccccc2)c2ccccc2)cc1F |  |  |  |  |  |  |  |  |  |  |  |  |  | 
6 |  | 4.38 µg·h/mL | 2.8 µg/mL | CS(=O)(=O)N[C@@H](C(=O)N1CCC[C@H]1C(=O)NCc1ccc(C(=N)N)cc1)C(c1ccccc1)c1ccccc1 |  |  |  |  |  |  |  |  |  |  |  |  |  | 
7 | 0.16 nM |  | 0.5 µg/mL | N=C(N)c1cc(CNC(=O)[C@@H]2CCCN2C(=O)[C@H](NS(N)(=O)=O)C(c2ccccc2)c2ccccc2)cs1 |  |  |  |  |  |  |  |  |  |  |  |  |  | 
8 | 0.01 nM | 1.48 µg·h/mL | 1.1 µg/mL | N=C(N)c1ccc(CNC(=O)[C@@H]2CCCN2C(=O)[C@H](NS(N)(=O)=O)C(c2ccccc2)c2ccccc2)c(F)c1 |  |  |  |  |  |  |  |  |  |  |  |  |  | 
9 | 0.17 nM |  | 4.6 µg/mL | COC(=O)N[C@@H](C(=O)N1CCC[C@H]1C(=O)NCc1cc(C(=N)N)cs1)C(c1ccccc1)c1ccccc1 |  |  |  |  |  |  |  |  |  |  |  |  |  | 
10 |  |  |  | CC1CNc2c(cccc2S(=O)(=O)N[C@@H](CCCNC(=N)N)C(=O)N2CC[C@@H](C)C[C@@H]2C(=O)O)C1 (stereo not given in full) [ARGATROBAN] |  |  |  |  |  |  | 0.57 µM | 2.5 µM | 82% | 1.97 µM |  |  | 1.9 | 
11 |  | 4.1 µg·h/mL | 1.6 µg/mL | N=C(N)c1ccc(CNC(=O)[C@@H]2CCCN2C(=O)[C@H](NS(N)(=O)=O)C(c2ccccc2)c2ccccc2)cn1 |  |  |  |  |  |  |  |  |  |  |  |  |  | 
12 | 1.4 nM | 18.6 µg·h/mL | 7.1 µg/mL | COC(=O)N[C@@H](C(=O)N1CCC[C@H]1C(=O)NCc1coc(C(=N)N)c1)C(c1ccccc1)c1ccccc1 |  |  |  |  |  |  |  |  |  |  |  |  |  | 

Row | SMILES | Ki [1] | AUC [2] | Cmax [3] | remaining at 20 µM [4] | remaining at 20 µM [5] | remaining at 20 µM [6] | remaining at 20 µM [7] | bioavailability [8] | AUC [9] | APTT [10] | APTT [11] | inhibition in vivo at 1 mg/kg [12] | Concentration to double activated clotting time [13] | clearance [14] | half-life [15] | ACT [16] | Vd [17]
13 | N=C(N)c1ccc(CNC(=O)[C@@H]2CCCN2C(=O)[C@H](NS(N)(=O)=O)C(c2ccccc2)c2ccccc2)o1 | 0.43 nM | 2.27 µg·h/mL | 1 µg/mL |  |  |  |  |  |  |  |  |  |  |  |  |  | 
14 | COC(=O)N[C@@H](C(=O)N1CCC[C@H]1C(=O)NCc1ccc(C(=N)N)s1)C(c1ccccc1)c1ccccc1 | 0.015 nM | 7.1 µg·h/mL | 4.1 µg/mL | 38% | 60% | 91% | < 10% | 8% | 31.2 µg·h/mL | 0.34 µM | 2.85 µM | 93% | 3.75 µM | 0.324 L/h/kg | 53 min | 5.2 | 0.152 L/kg
15 | N=C(N)c1ccc(CNC(=O)[C@@H]2CCCN2C(=O)[C@H](NS(N)(=O)=O)C(c2ccccc2)c2ccccc2)s1 |  | 4.7 µg·h/mL |  | 86% | 84% | 96% | 81% | 11% | 14.4 µg·h/mL | 0.19 µM | 1.5 µM | 100% | 2.09 µM | 0.696 L/h/kg | 34 min |  | 0.31 L/kg
16 | CN(C(=O)C(NS(=O)(=O)c1ccc2ccccc2c1)c1ccc(C(=N)NN)cc1)C1CCCC1 (stereo not given) | 0.4 nM |  |  |  |  |  |  |  |  |  |  |  |  |  |  |  | 
17 | COC(=O)N[C@@H](C(=O)N1CCC[C@H]1C(=O)NCc1csc(C(=N)N)c1)C(c1ccccc1)c1ccccc1 | 0.6 nM |  | 8.6 µg/mL | 13% | 49% | 83% | < 10% | 7% | 102 µg·h/mL | 0.37 µM | 5.2 µM | 98% | 6.86 µM | 0.102 L/h/kg | 45 min | 3.7 | 0.23 L/kg
18 | N=C(N)c1ccc(CNC(=O)[C@@H]2CCCN2C(=O)[C@H](NS(N)(=O)=O)C(c2ccccc2)c2ccccc2)cc1 |  | 4.53 µg·h/mL | 2.8 µg/mL | 92% | 90% | 93% | 87% | 8% | 19.7 µg·h/mL | 0.14 µM | 1.24 µM | 100% | 1.23 µM | 0.516 L/h/kg | 45 min | 11 | 0.297 L/kg
19 | COC(=O)N[C@@H](C(=O)N1CCC[C@H]1C(=O)NCc1ccc(C(=N)N)nc1)C(c1ccccc1)c1ccccc1 | 0.017 nM | 26.1 µg·h/mL | 14 µg/mL |  |  |  |  | 11% | 80.4 µg·h/mL |  |  | 100% |  | 0.126 L/h/kg | 81 min | 6 | 0.139 L/kg
20 | COC(=O)N[C@@H](C(=O)N1CCC[C@H]1C(=O)NCc1ccc(C(=N)N)cc1)C(c1ccccc1)c1ccccc1 |  | 9.9 µg·h/mL | 4 µg/mL | 86% | 80% | 65% | 39% | 6% | 56.8 µg·h/mL |  |  | 100% |  | 0.18 L/h/kg | 69 min | 6.8 | 0.174 L/kg
